GI50 data for 17 molecules are collected here from ChEMBL document CHEMBL3616466, “Pyrazolo[3,4-h]quinolines promising photosensitizing agents in the treatment of cancer” (Eur J Med Chem, 2015).

By GI50 is commonly meant the concentration that inhibits growth by half.

Type in all cases: functional
In test [1] the test system is Jurkat. As to the kind of experiment: Photocytotoxicity against human Jurkat cells assessed as growth inhibition at 2.5 J/cm'2 irradiation for 30 mins followed by drug treated for 72 hrs by MTT assay. As to conditions: light or radiation study. The gist of the method: (§1)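 Cells seeded at 5 × 10³ per well and pre-incubated 24 h. Drug dilutions in HBSS (pH 7.2, from DMSO stock) added for 30 min at 37 °C, then UV-A irradiation at the stated dose. Drug solution then replaced with culture medium and plates incubated 72 h. Viability by MTT; GI50 from concentration series.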
In general terms: Tetrazolium dyes change colour on reduction, which living cells bring about.

In test [2] the test system is Jurkat. As to the kind of experiment: Photocytotoxicity against human Jurkat cells assessed as growth inhibition at 1.25 J/cm'2 irradiation for 30 mins followed by drug treated for 72 hrs by MTT assay. The conditions noted are these: light or radiation study. The gist of the method:
as §1

For test [3], the system named is HL-60. Description: Photocytotoxicity against human HL60 cells assessed as growth inhibition at 2.5 J/cm'2 irradiation for 30 mins followed by drug treated for 72 hrs by MTT assay. As to conditions: HL-60, light or radiation study. The method, boiled down:
as §1

Test [4] concerns A549. As to the kind of experiment: Photocytotoxicity against human A549 cells assessed as growth inhibition at 2.5 J/cm'2 irradiation for 30 mins followed by drug treated for 72 hrs by MTT assay. The conditions noted are these: A549, light or radiation study. The gist of the method: as §1
Test [5] has as its system MCF7. As to the kind of experiment: Photocytotoxicity against human MCF7 cells assessed as growth inhibition at 2.5 J/cm'2 irradiation for 30 mins followed by drug treated for 72 hrs by MTT assay. The conditions noted are these: MCF7, light or radiation study. The gist of the method:
as §1

For test [6], the system named is MCF7. Description: Photocytotoxicity against human MCF7 cells assessed as growth inhibition at 3.75 J/cm'2 irradiation for 30 mins followed by drug treated for 72 hrs by MTT assay. The conditions noted are these: MCF7, light or radiation study. The method, boiled down: as §1
The test system of test [7] is A549. Description: Photocytotoxicity against human A549 cells assessed as growth inhibition at 3.75 J/cm'2 irradiation for 30 mins followed by drug treated for 72 hrs by MTT assay. As to conditions: A549, light or radiation study. The gist of the method: as §1
The subject of test [8] is LoVo. As to the kind of experiment: Photocytotoxicity against human LoVo cells assessed as growth inhibition at 3.75 J/cm'2 irradiation for 30 mins followed by drug treated for 72 hrs by MTT assay. The conditions noted are these: light or radiation study. The gist of the method:
as §1

For test [9], the system named is LoVo. Description: Photocytotoxicity against human LoVo cells assessed as growth inhibition at 2.5 J/cm'2 irradiation for 30 mins followed by drug treated for 72 hrs by MTT assay. As to conditions: light or radiation study. The gist of the method: as §1
For test [10], the system named is HL-60. Description: Photocytotoxicity against human HL60 cells assessed as growth inhibition at 1.25 J/cm'2 irradiation for 30 mins followed by drug treated for 72 hrs by MTT assay. The conditions noted are these: HL-60, light or radiation study. The gist of the method:
as §1

In test [11] the test system is MCF7. As to the kind of experiment: Cytotoxicity against human MCF7 cells assessed as growth inhibition after 72 hrs by MTT assay. As to conditions: MCF7, 72 h. The gist of the method:
(§2)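 Cells (5 × 10³ per well) pre-incubated 24 h at 37 °C, 5% CO₂, then exposed in the dark to serial concentrations diluted from DMSO stock into complete medium for 72 h at 37 °C. Viability read by MTT; GI50 derived. LoVo in Ham's F-12, MCF-7 and A-549 in DMEM, all with 10% FBS and penicillin/streptomycin.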

The subject of test [12] is LoVo. As to the kind of experiment: Cytotoxicity against human LoVo cells assessed as growth inhibition after 72 hrs by MTT assay. The gist of the method:
as §2

Test [13] has as its system HL-60. As to the kind of experiment: Cytotoxicity against human HL60 cells assessed as growth inhibition after 72 hrs by MTT assay. The conditions noted are these: HL-60, 72 h.
Test [14] concerns A549. As to the kind of experiment: Cytotoxicity against human A549 cells assessed as growth inhibition after 72 hrs by MTT assay. As to conditions: A549, 72 h. The method, boiled down: as §2
Test [15] deals with Jurkat. Description: Cytotoxicity against human Jurkat cells assessed as growth inhibition after 72 hrs by MTT assay.

Regarding `O=c1[nH]c2c(cc1S(=O)(=O)c1ccccc1)CCc1c-2cnn1-c1ccccc1Cl`, the GI50 in the test with Jurkat [1] worked out at 3.95 µM; with Jurkat [2], 11.3 µM; with HL-60 [3], 2.76 µM; in the test on A549 [4], 13.3 µM; in the test with MCF7 [5], 13 µM; with MCF7 [6], 10.4 µM. For the same molecule, the GI50 in the test on A549 [7] was 8.97 µM; in the test on LoVo [8] it was 10.1 µM; in the test with LoVo [9], more than 20 µM.

For the molecule `COc1ccc(-n2ncc3c2CCc2cc(S(=O)(=O)c4ccccc4)c(=O)n(Cc4ccccc4)c2-3)cc1`, the GI50 in the test on Jurkat [1], in the test on Jurkat [2], with HL-60 [3], in the test on A549 [4], in the test with MCF7 [5] and in the test with HL-60 [10] was more than 20 µM in each case. Also, the GI50 is more than 20 µM in the test on MCF7 [6], more than 20 µM with A549 [7], 4.12 µM in the test with LoVo [8] and more than 20 µM in the test with LoVo [9].

Regarding `Cn1c2c(cc(S(=O)(=O)c3ccccc3)c1=O)CCc1c-2cnn1Cc1ccccc1`, the GI50 is 5.67 µM in the test on Jurkat [1]; more than 20 µM in the test on Jurkat [2]; 6.79 µM in the test with HL-60 [3]; more than 20 µM with A549 [4]; more than 20 µM in the test with MCF7 [5]; more than 20 µM in the test on HL-60 [10]. In addition, the GI50 was more than 20 µM in the test with MCF7 [6], more than 20 µM with A549 [7], 13 µM in the test on LoVo [8] and more than 20 µM with LoVo [9].

`O=c1ccc2ccc3occc3c2o1` [ANGELICIN]: the GI50 in the test on Jurkat [1] turned out to be 1 µM; in the test with HL-60 [3], 1.2 µM; in the test on MCF7 [5], 4.42 µM; in the test with MCF7 [6] it was 1.5 µM; in the test on LoVo [8] it was 1.11 µM; in the test with LoVo [9], 4 µM.

Take `COc1nc2c(cc1S(=O)(=O)c1ccccc1)CCc1c-2cnn1C`: the concentration for 50% growth inhibition (GI50) in the test on Jurkat [1] is 12.7 µM; in the test on Jurkat [2], more than 20 µM; in the test with HL-60 [3], 9.79 µM; in the test on A549 [4], more than 20 µM; in the test with MCF7 [5], more than 20 µM; with HL-60 [10], more than 20 µM. For the same molecule, the GI50 in the test on MCF7 [6], with A549 [7], in the test with LoVo [8] and in the test on LoVo [9] was more than 20 µM each time.

Regarding `Cn1c2c(cc(S(=O)(=O)c3ccccc3)c1=O)CCc1c-2cnn1-c1ccccc1Cl`, the GI50 with Jurkat [1] was 5.21 µM; with Jurkat [2], more than 20 µM; with HL-60 [3], 4.82 µM; with A549 [4], more than 20 µM; with MCF7 [5], more than 20 µM; in the test with HL-60 [10] it was 11.5 µM. For the same molecule, the GI50 in the test with MCF7 [6] was 12.6 µM; in the test on A549 [7], 13 µM; in the test on LoVo [8], 13.1 µM; with LoVo [9], more than 20 µM.

Take `CCOC(=O)c1cc2c(nc1OC)-c1cnn(-c3ccc(OC)cc3)c1CC2`: the GI50 in the test with Jurkat [1] was 6.43 µM; in the test on Jurkat [2], 9.93 µM; with HL-60 [3], 4.69 µM; with A549 [4], 6.99 µM; in the test on MCF7 [5], more than 20 µM; in the test with HL-60 [10], 7.71 µM. The GI50 is more than 20 µM with MCF7 [6], 4.67 µM with A549 [7], 4.3 µM in the test with LoVo [8] and 5.81 µM in the test with LoVo [9].

For `O=c1[nH]c2c(cc1S(=O)(=O)c1ccccc1)CCc1c-2cnn1Cc1ccccc1`, the GI50 with Jurkat [1] was 6.88 µM; with Jurkat [2] it was more than 20 µM; in the test with HL-60 [3], 5.06 µM; in the test on A549 [4], more than 20 µM; with MCF7 [5], more than 20 µM; in the test with HL-60 [10], more than 20 µM. Also, the GI50 was more than 20 µM in the test on MCF7 [6], more than 20 µM with A549 [7], 14.5 µM in the test with LoVo [8] and more than 20 µM with LoVo [9].

In the case of `COc1ccc(-n2ncc3c2CCc2cc(S(=O)(=O)c4ccccc4)c(OCc4ccccc4)nc2-3)cc1`, the GI50 with Jurkat [1] is more than 20 µM; in the test on Jurkat [2] it was more than 20 µM; with HL-60 [3], 9.09 µM; with A549 [4], more than 20 µM; in the test on MCF7 [5], more than 20 µM; with HL-60 [10] it was more than 20 µM. Besides, the GI50 in the test with MCF7 [6] is more than 20 µM; with A549 [7], 5.74 µM; with LoVo [8], 2.76 µM; in the test on LoVo [9], more than 20 µM.

Turning to `O=c1[nH]c2c(cc1S(=O)(=O)c1ccccc1)CCc1c-2cnn1-c1ccc(Cl)cc1`, the 50% growth inhibitory concentration (GI50) in the test with MCF7 [11] is 11.2 µM; in the test on LoVo [12], more than 20 µM; in the test with HL-60 [13] it was more than 20 µM; with A549 [14] it was 6.25 µM; in the test on Jurkat [15] it was more than 20 µM.

As for `CCOC(=O)c1cc2c(nc1OC)-c1cnn(-c3ccc(Cl)cc3)c1CC2`, the GI50 was 1.81 µM in the test with Jurkat [1]; 4.47 µM in the test on Jurkat [2]; 1.71 µM with HL-60 [3]; 3.68 µM with A549 [4]; more than 20 µM in the test with MCF7 [5]; 5.38 µM with HL-60 [10]. For the same molecule, the GI50 in the test with MCF7 [6] is more than 20 µM; in the test with A549 [7], 2.3 µM; with LoVo [8], 1.13 µM; with LoVo [9] it was 2.79 µM.

As for `Cn1c2c(cc(S(=O)(=O)c3ccccc3)c1=O)CCc1c-2cnn1-c1ccc(Cl)cc1`, the GI50 with Jurkat [1] is 3.01 µM; in the test with Jurkat [2], more than 20 µM; in the test on HL-60 [3] it was 2.88 µM; in the test with A549 [4], more than 20 µM; with MCF7 [5], more than 20 µM; in the test on HL-60 [10], more than 20 µM. In addition, the GI50 with MCF7 [6] is more than 20 µM; with A549 [7] it was more than 20 µM; in the test with LoVo [8], 11.1 µM; with LoVo [9], more than 20 µM.

With `COc1ccc(-n2ncc3c2CCc2cc(S(=O)(=O)c4ccccc4)c(=O)n(C)c2-3)cc1`, the GI50 is 6.68 µM in the test on Jurkat [1]; more than 20 µM in the test on Jurkat [2]; 7.65 µM with HL-60 [3]; more than 20 µM in the test with A549 [4]; more than 20 µM in the test on MCF7 [5]; more than 20 µM in the test with HL-60 [10]. Further, the GI50 with MCF7 [6], with A549 [7], with LoVo [8] and with LoVo [9] was more than 20 µM each time.

For the molecule `COc1ccc(-n2ncc3c2CCc2cc(S(=O)(=O)c4ccccc4)c(=O)[nH]c2-3)cc1`, the GI50 was 8.54 µM in the test on MCF7 [11]; more than 20 µM in the test on LoVo [12]; more than 20 µM in the test on HL-60 [13]; 4.04 µM in the test on A549 [14]; more than 20 µM in the test with Jurkat [15].

As for `CCOC(=O)c1cc2c(n(C)c1=O)-c1cnn(-c3ccc(Cl)cc3)c1CC2`, the GI50 in the test with Jurkat [1] is more than 20 µM; with Jurkat [2] it was more than 20 µM; in the test with HL-60 [3] it was 7.67 µM; in the test on A549 [4] it was more than 20 µM; in the test on MCF7 [5], more than 20 µM; in the test on HL-60 [10] it was more than 20 µM. Further, the GI50 with MCF7 [6], in the test with A549 [7], in the test with LoVo [8] and in the test with LoVo [9] was more than 20 µM throughout.

As for `O=c1[nH]c2c(ccc3c2cnn3-c2ccc(Cl)cc2)cc1S(=O)(=O)c1ccccc1`, the GI50 with MCF7 [11] is 9.26 µM; with LoVo [12], more than 20 µM; in the test with HL-60 [13], more than 20 µM; in the test with A549 [14] it was 1.46 µM; with Jurkat [15], more than 20 µM.

As for `Cn1c2c(cc(S(=O)(=O)c3ccccc3)c1=O)CCc1c-2cnn1-c1ccccc1`, the GI50 in the test with Jurkat [1] was 6.99 µM; in the test on Jurkat [2], more than 20 µM; with HL-60 [3], more than 20 µM; in the test with A549 [4], more than 20 µM; in the test on MCF7 [5], more than 20 µM; in the test on HL-60 [10], more than 20 µM. Moreover, the GI50 in the test on MCF7 [6], in the test on A549 [7], in the test on LoVo [8] and in the test on LoVo [9] was more than 20 µM each time.
